Results reported in publication PMC2289653 (The Journal of Cell Biology, 1992).

Legend:
myristyl transferase = assay: Efficiency of myristylation on translation in reticulocyte lysate; format: biochemical; conditions: rabbit reticulocyte lysate; densitometry; normalized to pp60v-src = 1; Table II
Method in brief: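 Constructs translated in rabbit reticulocyte lysate for 90 min at 30°C, with either 0.4 µCi/µl [35S]methionine or 0.7 µCi/µl [3H]myristic acid. Products resolved by SDS gel; myristate-to-methionine incorporation ratio expressed relative to wild-type.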

[1] = system: plasma membrane-enriched fractions (P100) from vole cells; membrane-bound src receptor; assay: In vitro membrane binding of in vitro translated src proteins; conditions: for decrease in membrane-binding capacity versus wild type: P100 membranes from normal vole cells, average of three experiments, Fig. 5
[2] = system: kin-src binding to plasma membranes (src receptor); assay: Competition of kin-src membrane binding by peptides or polypeptides; set-up: species or system vole
Method in brief: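 [35S]methionine-labelled chimera translated in rabbit reticulocyte lysate (90 min, 30°C; Triton X-100 0.075% final), then incubated 30 min at 20°C with 1T cell P100 membranes with increasing myristylated peptide. Also tested: 8-mer at 92 µM, 15-mer at 58 µM, or in vitro translated competitor polypeptide. Pellets at 100,000 g; gel slices counted. Pellet without membranes subtracted; untreated membranes set to 100%.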

[3] = system: pp60v-src binding to plasma membranes (src receptor); assay: Competition of pp60v-src membrane binding by peptides or polypeptides; set-up: species or system vole
Method in brief: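 1T cell P100 membranes incubated with [35S]methionine-labelled, reticulocyte-lysate-translated protein plus increasing myristylated N-terminal peptides, including Lys→Asn or Arg variants. Nonmyristylated peptide served as control. Incubation 30 min at 20°C, then ultracentrifugation at 100,000 g. Gel slices counted by scintillation. Pellet without membranes subtracted; binding to untreated membranes normalised to 100%.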

[4] = system: pp60v-src binding to plasma membranes (src receptor); conditions: previous experiments; ref Resh, 1989; cited from earlier work
NIH3T3 cells [5] = assay: Subcellular fractionation and immunofluorescence of G418-resistant NIH3T3 clones; format: cell-based; conditions: for Percent association with cell fraction P1 / Percent association with cell fraction P100: percentage of total src kinase activity; for Percent association with cell fraction P1: 1,000-g pellet; for Percent association with cell fraction P100: 100,000-g pellet
Method in brief: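 G418-resistant NIH3T3 clones (retroviral transfer) labelled 1 h with 50 µCi/ml [35S]methionine. Cells lysed by hypotonic Dounce homogenisation and spun into a 1,000 g pellet (P1), a 100,000 g pellet (P100) and S100. Fractions adjusted to kinase buffer, immunoprecipitated with anti-p60 serum, and subjected to in vitro kinase assay. Analysed by SDS-PAGE and scintillation counting; each fraction given as percent of total kinase activity.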

NIH3T3 cells [6] = assay: Transformation: morphology and growth in soft agar; format: cell-based
Method in brief: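 NIH3T3 cells transduced with PLJ retroviral vector carrying src or chimera, or with vector alone. G418-resistant clones expanded, then morphology examined by phase-contrast microscopy. Growth in soft agar scored +/− per clone.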

[7] = system: del 15-263 binding to vole cell membranes (P100); assay: Competition of del 15-263 membrane binding by MGYsrc peptide
Method in brief: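 In vitro translated [35S]methionine-labelled deletion mutant (rabbit reticulocyte lysate) incubated with vole P100 membranes with increasing myristylated src peptide. Binding quantitated by gel slice scintillation counting, pellet without membranes subtracted, untreated membranes set to 100%. In parallel, membranes were incubated 15 min at 20°C with 4 × 10^5 c.p.m. 125I-peptide, then 15 min with BS3 crosslinker, in the presence of increasing unlabelled peptide. After 100,000 g reisolation, SDS gel, and gamma counting of the excised band.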

[8] = peptide at 340 μM, 1T cell P100 membranes, Fig. 2

Substance: v-src N9: mutant of v-src in which lysine 9 has been converted to asparagine
- Relative incorporation [3H]myristate/[35S]methionine (myristyl transferase): 0.98
- decrease in membrane-binding capacity versus wild type [1]: 45%

Substance: GQ1WTTPLY [myristylated gag peptide, reference compound]
- effect on the binding of kin-src ([2]; data not shown): did not have a significant effect

Substance: v-src N5: mutant of v-src in which lysine 5 has been converted to asparagine
- Relative incorporation [3H]myristate/[35S]methionine (myristyl transferase): 0.99
- decrease in membrane-binding capacity versus wild type [1]: 30%

Substance: v-src N5+9: mutant of v-src in which both lysines 5 and 9 were converted to asparagine
- Relative incorporation [3H]myristate/[35S]methionine (myristyl transferase): 0.93
- decrease in membrane-binding capacity versus wild type [1]: ~ 60%

Substance: GSSKSKPKDPSY [GYsrc]
- inhibition of pp60v-src membrane binding [3, 8]: 10-20%
- inhibition of kin-src membrane binding [2, 8]: 10-20%

Substance: GNAAAAKKY [8 mer]
- inhibition of pp60v-src binding [4]: failed to detect inhibition
- inhibition of membrane binding of kin-src ([2]; peptide at 92 μM): 35%

Substance: pp60v-src: protein product of the v-src gene of Rous sarcoma virus; NH2 terminus M G S S K S K P K D P S Q R
- Percent association with cell fraction P1 (NIH3T3 cells [5]; clone 1): 43%
- Percent association with cell fraction P100 (NIH3T3 cells [5]; clone 1): 47%
- Percent association with cell fraction P1 (NIH3T3 cells [5]; clone 2): 32%
- Percent association with cell fraction P100 (NIH3T3 cells [5]; clone 2): 61%
- Percent association with cell fraction P1 (NIH3T3 cells [5]; clone 3): 17%
- Percent association with cell fraction P100 (NIH3T3 cells [5]; clone 3): 67%
- Percent association with cell fraction P1 (NIH3T3 cells [5]; clone 4): 34%
- Percent association with cell fraction P100 (NIH3T3 cells [5]; clone 4): 57%
- polypeptide membrane associated in vivo (NIH3T3 cells [5]; hypotonic lysis and differential centrifugation, Table III): 80-90%
- subcellular localization in vivo (NIH3T3 cells [5]; indirect immunofluorescence and cellular fractionation): punctate membrane staining
- competition of radiolabeled kin-src binding by polypeptide ([2]; equimolar or submolar concentrations of in vitro translated polypeptide, data not shown): readily com- peted
- morphology of expressing cells (NIH3T3 cells [6]; G418-resistant clonal populations, phase contrast, Fig. 3): fully transformed
- growth in soft agar (NIH3T3 cells [6]; G418-resistant clones, Table III prints + for all four clones of each): capable of growth in soft agar
- ratio of src protein in the pellet fraction +Mbs/-Mbs ([1]; 1T membranes (P100), 30 min at 20°C, average of four experiments, Fig. 1): 3.2

Substance: GSSKSKPKDPSY [MGYsrc]
- maximum inhibition of pp60v-src binding ([3]; competition never complete, on average, Figs. 2 and 4): 50-60%
- kin-src polypeptide released from the membrane by MGYsrc ([2]; from the shape of the binding curve in Fig. 2): ~75%
- inhibition of binding of the del 15-263 polypeptide ([7]; increasing MGYsrc, vole cell P100 membranes, Fig. 6): 80-90%
- Ki ([7]; read-out: Ki for membrane binding of del 15-263, vole P100 membranes, Fig. 7): 35 µM
